# Autophagy HCS = autophagy modulators in MEF cells, primary screen, imaging, high-content, MEF GFP-LC3. actives 0.98% (n = 190,000). calls only at 10 µM (by protocol). MEF GFP-LC3 puncta imaging; test concentration mostly 10 µM;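 active = percentage of spot-positive cells more than 3 SD above its plate mean, without a fluorescence outlier flag or 80% toxicity; inconclusive = no clear call, values can overlap the other calls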;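 also: spot-positive cell cutoff set from DMSO-treated cells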
# Dynein transport = inhibitors of GR-EGFP nuclear translocation, primary screen, dynein cargo transport inhibitor project, imaging, high-content, 3617.4 mouse cells; test concentration mostly 20 µM; stimulated with dexamethasone, 1 µM; active compounds read low; z-score, hits read low; actives 0.47% (n = 220,000); AID 1381, 2008;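 active = plate z-score of nuclear minus cytoplasmic receptor signal below a set negative limit, without overly bright fluorescence or cell loss, cut at about -3.5 in these data, passing the limit was not always enough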;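 also: z-score of nuclear minus cytoplasmic ring GR-EGFP intensity difference per well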
#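 Buffer or medium: tet-free, stripped-serum medium; reagent: dexamethasone at 1.0 µM final, 30 min; incubation: 48 h induction, 1 h compound, 30 min dex at 37 °C; measured by: formaldehyde fixation, Hoechst nuclear stain, 10x automated fluorescence imaging; read-out: nuclear-to-cytoplasmic GR-EGFP distribution per well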
# Ins promoter up = insulin promoter activators in MIN6 cells, imaging, high-content screening, mouse beta cells; MIN6 insulin promoter-GFP reporter; active compounds read high; z-score at 5 µM; actives 0.3% (n = 190,000);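 active = z-score above 3 at 5 µM with at least 500 cells counted in the well; inconclusive = wells under 500 cells, flagged as cytotoxic or low count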
# INS promoter inh = inhibitors of insulin promoter-driven GFP, primary screen, imaging, TRM-6 cells (human fetal islet line), eGFP reporter, cell count; AID 1273, 2008; inhibition, % at 2 µM; reporter expression induced with tamoxifen; actives 0.9% (n = 130,000);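 active = inhibition above the mean plus 3 SD, with well images judged a real hit on visual review, cut at about 60% in these data, passing the limit was not always enough; inconclusive = inhibition over the cutoff but images rejected on review; inactive = inhibition not above the cutoff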
# * hit, by the source's call; i = inactive; ? = inconclusive; · = no result given; + = active, no number. An excerpt weighted towards active compounds, which were near 2% of everything screened.
SMILES,Autophagy HCS,Dynein transport,Ins promoter up,INS promoter inh
Nc1nnc(-c2cc3c(ccc4ccccc43)oc2=O)s1,i,0.104,8.81*,·
CCCOCC(O)CC(Cc1ccccc1)C(=O)NN (stereo not drawn),·,0.262,-0.18,·
Cc1c2c(nc3c(C)cccc13)OC(C)C2 (stereo not drawn),+,2.02,0.15,-13.2
O=C(Nc1ccon1)c1cccc(S(=O)(=O)N2CCCCC2)c1,i,0.21,3.46*,·
CCCCNC(=O)/C(C#N)=c1\s/c(=C\c2ccccc2OC(F)F)c(=O)n1CCCOC,+,-0.311,4.53*,·
CCN(CC)C(=O)c1ccc2nc(-c3ccccc3)c(-c3ccccc3)nc2c1,i,-0.941,1.64,66.7*
Cc1ccc(S(=O)(=O)ON=C2CCN(S(=O)(=O)c3ccccc3)CC2)cc1,i,-0.766,·,29.2
CCn1nc(C)c(NC(=O)CSc2nnc(-c3ccco3)n2C)c1C,i,0.659,-0.24,81.2*
Cc1cc(NC(=O)CCCn2nc([N+](=O)[O-])cc2C)no1,i,-1.3,-0.11,·
O=c1oc2ccc3ccccc3c2cc1-c1nnc(-c2ccccc2)o1,i,-1.29,·,·
CC(C)(C)c1ccc(S(=O)(=O)N2CCC(CO)(CC3CCCCO3)CC2)cc1 (stereo not drawn),i,0.719,0.11,·
CCN1CCN(c2ncnc3c2c(-c2ccccc2)cn3-c2ccc(F)cc2)CC1,+,0.458,·,0.0
O=c1c(Br)c(Br)cnn1-c1ccccc1,i,-5.84*,?,·
Cc1cc2ccccn2c1C(=O)c1ccc([N+](=O)[O-])o1,+,0.274,0.05,-63.6
CCOC(=O)C1(CC2CCCCO2)CCN(S(=O)(=O)c2c(C)nn(C)c2C)CC1 (stereo not drawn),i,-0.458,0.62,·
CCc1ccc2[nH]c3nc(SCc4nnc(-c5ccccc5)o4)nnc3c2c1,·,-0.73,-0.06,·
COc1ccc(-c2[nH]ncc2/C=N/NC(=O)c2ccc(Br)cc2)c(OC)c1,i,0.312,0.06,23.5
CCN(CC)S(=O)(=O)c1ccc(C(=O)C(C#N)c2ccccn2)cc1 (stereo not drawn),i,1.49,0.81,72.7*
CC(=O)Nc1ccc(/C=C/c2ccc3c([N+](=O)[O-])cccc3n2)cc1,i,1.48,-0.03,·
NC(=O)Cn1c(=O)n(CCC(=O)NCCSCc2ccccc2)c(=O)c2ccccc21,i,-0.498,0.07,-33.3
CCSc1ncccc1C(=O)N[C@@H](CCSC)C(=O)OC,·,-0.137,0.02,·
CCCC(NC(=S)NCC1CCCO1)C12CC3CC(CC(C3)C1)C2 (stereo not drawn),i,0.706,-1.43,-25.0
CCOC(=O)c1cnn2c1[nH]c(=O)c1ccccc12,i,1.69,0.08,-181.8
Cc1cc(C)nc(N(C#N)S(=O)(=O)c2ccccc2)n1,i,1.82,0.51,81.8*
CCN(CC)CCOc1ccc2c(c1)C(=NO)c1cc(OCCN(CC)CC)ccc1-2,+,1.03,-2.45,-5.3
SMILES,Autophagy HCS,Dynein transport,Ins promoter up,INS promoter inh
Cc1nn(C)c(C)c1/C=C/C(=O)c1ccc(Cl)cc1Cl,i,0.226,-0.85,25.9
CN(C)c1ccc(/C=C/c2ccc3ccccc3[n+]2C)cc1,+,-0.584,?,·
CCN(CC)C(=O)c1ccc(NS(=O)(=O)c2ccccc2)cc1,i,0.108,-0.13,100.0*
O=C1NC(=Nc2ccccc2)S/C1=C/c1cccnc1,i,-0.139,-0.76,·
Cc1cccc(C(=O)N=c2c(C#N)cc3c(=O)n4cccc(C)c4nc3n2Cc2ccco2)c1,+,-1.68,0.36,-13.9
CCOc1ccc2nc(NCCO)[nH]c2c1,i,-0.329,0.48,·
COc1ccc(-c2cc(C(=O)O)c3c(C)nn(-c4ccccn4)c3n2)cc1,i,-0.36,-0.43,13.9
COc1cc([N+](=O)[O-])cc(/C=N/NC(=O)CSc2ccccn2)c1O,·,-0.66,-0.07,·
O=C(NCCCN1CCN(c2ccccc2F)CC1)Nc1ccccc1[N+](=O)[O-],i,0.371,-0.19,78.4*
COc1ccccc1S(=O)(=O)Cc1ccc(C(=O)N2CCCC2)o1,i,-0.292,1.04,·
N#Cc1c(-n2cccc2/C=N/O)sc2c1CCCC2,i,-1.08,-0.15,71.4*
O=C(CCCSc1ccccc1)Nc1nc(-c2ccco2)c(-c2ccco2)s1,i,0.285,-0.16,76.0*
COc1ccc(N2CCN(C(=O)CCCn3c(=O)[nH]c4cc(Cl)ccc4c3=O)CC2)cc1,i,-0.127,0.01,74.2*
CCC(=O)Nc1ccc(C(=O)OCC(=O)c2ccc(C)c([N+](=O)[O-])c2)cc1,i,-0.952,3.37*,10.3
CC(=O)c1sc(NC(=O)CCCOc2ccc(Cl)cc2)nc1C,i,-0.956,-1.09,·
CN(C)c1ccc(/C=C/c2ccc3c4ccccc4ccc3[n+]2-c2ccccc2)cc1,+,-0.723,?,·
COc1ccc(CCN(C(=O)C(F)(F)F)C(C(=O)NC2CCCC2)c2cccs2)cc1 (stereo not drawn),i,3.31,·,-65.4
CCOC(=O)c1c(C)nc(C)c2c(=O)oc3ccccc3c12,i,0.752,-0.27,·
Nc1c(C(=O)O)sc2nc(-c3ccccc3)cc(-c3ccccc3)c12,·,-0.569,4.64*,·
OCCC1CN(C/C(Cl)=C/c2ccccc2)CCN1C1CCCC1 (stereo not drawn),+,-0.735,-0.47,·
CSc1nc2ccc(S(=O)(=O)N(C)C)cc2s1,i,0.0467,-0.19,-3.3
Cc1ccc(CNCC(O)(c2ccc(F)cc2)c2ccc(F)cc2)cc1,i,·,·,·
COc1ccccc1N1CCN(C(=O)c2ccc(Cl)c(S(=O)(=O)NCc3ccco3)c2)CC1,+,-0.312,-0.28,0.0
O=C1c2ccccc2-n2c1nc1ccccc1c2=O,i,0.371,1.43,·
C=CCNc1c2c(nc3nnnn13)CCCC2,i,1.17,-0.25,14.3
SMILES,Autophagy HCS,Dynein transport,Ins promoter up,INS promoter inh
CC(=O)Nc1ccc(NC(=O)C(Cc2ccccc2)NC(=O)C2CCCCC2)cc1 (stereo not drawn),i,-0.493,0.42,64.3*
Cc1ccc(N2C(=O)CS/C2=N\C(=S)Nc2ccccc2)cc1,·,0.573,0.41,·
CC(=O)CCc1c(C)c2cc(C)ccc2[nH]c1=O,i,0.265,-1.25,70.0*
C=CCNC(=O)C1CCN(S(=O)(=O)CC)CC1,i,-0.453,1.24,·
CCN(CC)c1ccc(/C=C2\NC(=O)NC2=O)cc1,i,0.885,-0.42,-21.4
N#Cc1c2c(c(Nc3ccccc3)n3c1nc1ccccc13)CCC2,i,1.03,0.23,-30.4
COC(=O)c1ccc(N2CCN(C)CC2)c(NC(=O)COc2ccc(OC)cc2)c1,+,1.21,·,9.1
CCOC(=O)c1sc(=NC(=O)CCS(=O)(=O)c2ccccc2)n(C)c1C,i,-0.801,0.25,31.4
COc1cc(SC)ccc1C(=O)Nc1ncc(Cl)cc1Cl,+,3.62,-0.62,-41.7
S=C1Cc2ccccc2N1,·,0.401,?,·
CCOc1ccc(Oc2ccc(-c3nnc(-c4ccccc4)o3)cc2[N+](=O)[O-])cc1,+,0.0524,-0.68,·
